We go through 1 compound from publication PMC11000255 (Journal of the American Chemical Society, 2024).

Like-named read-outs stand apart in the source and are kept apart here. Bounds are passed on as bounds.

Assay [1] has as its target kynurenine-oxoglutarate transaminase 3 (KYAT3) (Homo sapiens, UniProt Q6YP21). Description: TMT18plex lysine ligandability profiling, KYAT3. The format is binding. To be noted: 100 μM, 8 h, breast cancer cells. The procedure, abridged:
(§1)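 Live MDA-MB-231 or MDA-MB-436 breast cancer cells were exposed to the test compound (100 µM, 8 h) or DMSO vehicle. Lysates (soluble and insoluble fractions) were chased with a desthiobiotin-tagged lysine-specific STP ester probe, trypsin-digested, streptavidin-enriched and quantified by TMTpro-18plex. Lysines had to be quantified in all biological triplicates and TMT channels. A lysine counted as liganded at ≥60% loss of probe enrichment relative to DMSO.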

Assay [2] has as its target nucleostemin (GNL3) (Homo sapiens, UniProt Q9BVP2). Description: TMT18plex lysine ligandability profiling, GNL3. The format is binding. The following applies: 100 μM, 8 h, breast cancer cells. In short, it runs like this: as §1
Assay [3] has as its target T1, ABHD12 (Homo sapiens, UniProt Q8N2K0).
T1 sequence (Q8N2K0 1-398): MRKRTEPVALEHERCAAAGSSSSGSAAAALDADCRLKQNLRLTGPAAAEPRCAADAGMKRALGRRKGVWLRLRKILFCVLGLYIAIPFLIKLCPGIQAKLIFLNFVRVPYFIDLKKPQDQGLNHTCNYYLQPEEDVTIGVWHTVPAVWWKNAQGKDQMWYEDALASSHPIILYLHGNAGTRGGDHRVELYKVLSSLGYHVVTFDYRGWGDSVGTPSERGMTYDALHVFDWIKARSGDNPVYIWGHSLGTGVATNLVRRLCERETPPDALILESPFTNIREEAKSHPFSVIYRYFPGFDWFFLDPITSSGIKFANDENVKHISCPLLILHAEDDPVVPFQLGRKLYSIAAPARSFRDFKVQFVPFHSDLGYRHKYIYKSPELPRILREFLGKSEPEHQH
Nature of the assay: TMT18plex lysine ligandability profiling, ABHD12. The class given is binding. To be noted: both MDA-MB-231 and MDA-MB-436 cell lines. The procedure, abridged:
as §1

Assay [4] deals with PFKL (Homo sapiens, UniProt P17858). Description: TMT18plex lysine ligandability profiling, PFKL. The following applies: 100 μM, 8 h, breast cancer cells. The class given is binding.
Chain of PFKL (P17858 whole entry): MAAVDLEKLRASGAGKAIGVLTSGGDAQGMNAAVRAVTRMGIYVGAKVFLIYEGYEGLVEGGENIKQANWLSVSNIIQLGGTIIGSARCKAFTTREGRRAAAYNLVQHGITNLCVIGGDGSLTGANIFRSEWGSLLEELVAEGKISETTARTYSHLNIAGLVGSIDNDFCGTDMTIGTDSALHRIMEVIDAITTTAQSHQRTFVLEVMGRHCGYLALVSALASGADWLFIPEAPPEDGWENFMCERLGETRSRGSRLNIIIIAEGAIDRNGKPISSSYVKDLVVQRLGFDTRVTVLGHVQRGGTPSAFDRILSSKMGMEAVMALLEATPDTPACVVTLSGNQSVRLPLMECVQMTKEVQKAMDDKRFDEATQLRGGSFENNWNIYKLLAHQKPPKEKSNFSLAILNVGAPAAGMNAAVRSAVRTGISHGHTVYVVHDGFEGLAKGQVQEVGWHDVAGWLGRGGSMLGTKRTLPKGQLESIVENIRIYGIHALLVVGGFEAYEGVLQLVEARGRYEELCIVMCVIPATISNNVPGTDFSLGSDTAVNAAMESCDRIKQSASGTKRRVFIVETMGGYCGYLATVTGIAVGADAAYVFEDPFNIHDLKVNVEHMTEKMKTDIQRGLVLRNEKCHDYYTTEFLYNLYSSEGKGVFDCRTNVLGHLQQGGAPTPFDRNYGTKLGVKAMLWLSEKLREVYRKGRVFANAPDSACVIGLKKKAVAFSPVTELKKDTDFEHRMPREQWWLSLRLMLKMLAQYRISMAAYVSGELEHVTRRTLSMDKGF
Assay [5] concerns the target PFKP (Homo sapiens, UniProt Q01813). Description: TMT18plex lysine ligandability profiling, PFKP. To be noted: 100 μM, 8 h, breast cancer cells. The format is binding. The procedure, abridged:
as §1

For assay [6], the target named is T2, WT-ABHD12 (Homo sapiens, UniProt Q8N2K0).
T2 sequence (Q8N2K0 1-398): T1 sequence (Q8N2K0 1-398)
Nature of the assay: LC/MS-based LPS hydrolysis assay, WT-ABHD12 in HEK293T cell lysates. The format is biochemical. To be noted: read-out: apparent IC50, inhibition of LPS hydrolysis activity; WT-ABHD12. In short, it runs like this: (§2)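 Recombinant ABHD12 (WT, S246A and K373 mutants) was expressed in HEK293T cells and used as cell lysate. Lysate was preincubated with the test compound (single-point 100 µM, or a dose series; 1 h, 37 °C), then given 17:1 LPS substrate (100 µM, 20 min, 37 °C).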

Assay [7] concerns the target K373R-ABHD12 (Homo sapiens, UniProt Q8N2K0, K373R). Description: LC/MS-based LPS hydrolysis assay, K373R-ABHD12 in HEK293T cell lysates. The class given is biochemical. The following applies: read-out: IC50, inhibition of LPS hydrolysis activity; K373R-ABHD12 mutant. The procedure, abridged: as §2
Assay [8] concerns MDA-MB-231 cells. Description: untargeted lipidomics profiling of treated cells. The format is cell-based, human. To be noted: 100 μM, 8 h.
Assay [9] deals with WT-PFKL (Homo sapiens, UniProt P17858). Nature of the assay: enzyme-coupled F6P phosphorylation assay, WT-PFKL in HEK293T cell lysates. The class given is biochemical. To be noted: read-out: apparent IC50, inhibition of PFKL activity.
Chain of WT-PFKL (P17858 whole entry): as above
The target in assay [10] is K681R-PFKL (Homo sapiens, UniProt P17858, K681R). Nature of the assay: enzyme-coupled F6P phosphorylation assay, K681R-PFKL. The class given is biochemical. The following applies: read-out: IC50, inhibition of PFKL activity.
Chain of K681R-PFKL (P17858 whole entry K681R): as the sequence (P17858 whole entry) above, with K681R counted along it
For assay [11], the target named is K677R-PFKL (Homo sapiens, UniProt P17858, K677R). Nature of the assay: enzyme-coupled F6P phosphorylation assay, K677R-PFKL. The format is biochemical. The following applies: read-out: IC50, inhibition of PFKL activity.
Chain of K677R-PFKL (P17858 whole entry K677R): as the sequence (P17858 whole entry) above, with K677R counted along it
The target of assay [12] is K677R/K681R-PFKL (Homo sapiens, UniProt P17858, K677R/K681R). Nature of the assay: enzyme-coupled F6P phosphorylation assay, K677R/K681R-PFKL double mutant. The format is biochemical. The following applies: read-out: IC50, inhibition of PFKL activity.
Chain of K677R/K681R-PFKL (P17858 whole entry K677R/K681R): as the sequence (P17858 whole entry) above, with K677R, K681R counted along it
The target of assay [13] is K677R/K681R/K315R-PFKL (Homo sapiens, UniProt P17858, K315R/K677R/K681R). Description: enzyme-coupled F6P phosphorylation assay, K677R/K681R/K315R-PFKL triple mutant. To be noted: read-out: IC50, inhibition of PFKL activity. The format is biochemical.
Chain of K677R/K681R/K315R-PFKL (P17858 whole entry K315R/K677R/K681R): as the sequence (P17858 whole entry) above, with K315R, K677R, K681R counted along it
Assay [14] deals with T3, WT-PFKP (Homo sapiens, UniProt Q01813).
T3 sequence (Q01813 1-784): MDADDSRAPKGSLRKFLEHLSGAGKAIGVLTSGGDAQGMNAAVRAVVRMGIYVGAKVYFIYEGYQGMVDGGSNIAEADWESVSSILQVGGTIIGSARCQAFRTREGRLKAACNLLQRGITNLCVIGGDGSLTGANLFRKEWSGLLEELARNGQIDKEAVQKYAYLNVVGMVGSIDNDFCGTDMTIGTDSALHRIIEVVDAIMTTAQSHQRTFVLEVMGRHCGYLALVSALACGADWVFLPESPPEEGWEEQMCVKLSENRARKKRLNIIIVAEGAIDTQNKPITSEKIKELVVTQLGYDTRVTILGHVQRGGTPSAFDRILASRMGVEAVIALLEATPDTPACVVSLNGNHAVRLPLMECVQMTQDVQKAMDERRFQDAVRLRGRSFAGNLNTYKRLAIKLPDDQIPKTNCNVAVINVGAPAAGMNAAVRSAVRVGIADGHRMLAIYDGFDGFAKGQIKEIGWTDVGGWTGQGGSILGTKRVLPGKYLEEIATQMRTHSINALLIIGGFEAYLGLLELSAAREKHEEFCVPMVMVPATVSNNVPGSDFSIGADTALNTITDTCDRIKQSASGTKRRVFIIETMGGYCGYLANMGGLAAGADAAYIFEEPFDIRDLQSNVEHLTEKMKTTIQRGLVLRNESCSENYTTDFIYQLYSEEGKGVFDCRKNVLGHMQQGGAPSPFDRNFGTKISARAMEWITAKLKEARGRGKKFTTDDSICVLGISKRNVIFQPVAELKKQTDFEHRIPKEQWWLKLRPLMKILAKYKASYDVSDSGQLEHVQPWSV
The format is binding.

In assay [15] the target is T3, WT-PFKP. Description: F6P phosphorylation assay, WT-PFKP in HEK293T cell lysates. The format is biochemical. The following applies: read-out: IC50, inhibition of PFKP activity.
The target of assay [16] is K688R-PFKP (Homo sapiens, UniProt Q01813, K688R). Nature of the assay: F6P phosphorylation assay, K688R-PFKP in HEK293T cell lysates. The class given is biochemical. To be noted: read-out: IC50, inhibition of PFKP activity; K688R-PFKP variant.
Chain of K688R-PFKP (Q01813 whole entry K688R): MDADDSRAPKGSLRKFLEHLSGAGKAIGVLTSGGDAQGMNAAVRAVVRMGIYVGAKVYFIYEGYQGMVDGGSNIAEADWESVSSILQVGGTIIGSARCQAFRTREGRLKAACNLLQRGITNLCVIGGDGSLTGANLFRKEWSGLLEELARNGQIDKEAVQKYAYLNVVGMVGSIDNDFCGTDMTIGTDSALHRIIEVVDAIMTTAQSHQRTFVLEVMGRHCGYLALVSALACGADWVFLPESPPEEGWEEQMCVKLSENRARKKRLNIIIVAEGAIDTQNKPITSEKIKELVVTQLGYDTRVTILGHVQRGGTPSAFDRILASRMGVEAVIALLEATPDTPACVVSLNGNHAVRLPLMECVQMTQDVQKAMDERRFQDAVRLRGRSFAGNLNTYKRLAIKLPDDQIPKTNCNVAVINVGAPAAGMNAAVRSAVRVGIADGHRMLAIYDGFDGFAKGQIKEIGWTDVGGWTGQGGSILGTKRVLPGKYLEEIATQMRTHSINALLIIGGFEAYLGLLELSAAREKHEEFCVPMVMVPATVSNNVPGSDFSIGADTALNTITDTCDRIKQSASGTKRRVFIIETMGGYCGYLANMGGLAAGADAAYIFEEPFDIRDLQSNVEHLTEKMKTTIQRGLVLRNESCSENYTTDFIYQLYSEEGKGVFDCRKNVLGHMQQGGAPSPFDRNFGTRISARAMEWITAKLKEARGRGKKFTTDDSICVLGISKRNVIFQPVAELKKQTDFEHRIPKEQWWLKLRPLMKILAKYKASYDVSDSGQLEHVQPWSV

Chain of kynurenine-oxoglutarate transaminase 3 (KYAT3) (Q6YP21 whole entry): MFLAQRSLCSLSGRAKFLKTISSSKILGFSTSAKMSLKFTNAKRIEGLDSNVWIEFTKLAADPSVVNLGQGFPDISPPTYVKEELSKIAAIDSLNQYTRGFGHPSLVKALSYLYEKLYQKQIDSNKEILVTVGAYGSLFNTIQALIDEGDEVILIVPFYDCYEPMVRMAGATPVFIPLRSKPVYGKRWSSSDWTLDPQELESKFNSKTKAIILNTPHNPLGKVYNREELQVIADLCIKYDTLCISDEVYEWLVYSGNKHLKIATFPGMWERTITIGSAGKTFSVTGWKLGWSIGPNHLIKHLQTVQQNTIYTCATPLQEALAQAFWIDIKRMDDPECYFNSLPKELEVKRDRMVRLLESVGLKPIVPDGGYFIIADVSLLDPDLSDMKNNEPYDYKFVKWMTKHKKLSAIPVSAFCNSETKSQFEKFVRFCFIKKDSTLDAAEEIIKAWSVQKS
Chain of nucleostemin (GNL3) (Q9BVP2 whole entry): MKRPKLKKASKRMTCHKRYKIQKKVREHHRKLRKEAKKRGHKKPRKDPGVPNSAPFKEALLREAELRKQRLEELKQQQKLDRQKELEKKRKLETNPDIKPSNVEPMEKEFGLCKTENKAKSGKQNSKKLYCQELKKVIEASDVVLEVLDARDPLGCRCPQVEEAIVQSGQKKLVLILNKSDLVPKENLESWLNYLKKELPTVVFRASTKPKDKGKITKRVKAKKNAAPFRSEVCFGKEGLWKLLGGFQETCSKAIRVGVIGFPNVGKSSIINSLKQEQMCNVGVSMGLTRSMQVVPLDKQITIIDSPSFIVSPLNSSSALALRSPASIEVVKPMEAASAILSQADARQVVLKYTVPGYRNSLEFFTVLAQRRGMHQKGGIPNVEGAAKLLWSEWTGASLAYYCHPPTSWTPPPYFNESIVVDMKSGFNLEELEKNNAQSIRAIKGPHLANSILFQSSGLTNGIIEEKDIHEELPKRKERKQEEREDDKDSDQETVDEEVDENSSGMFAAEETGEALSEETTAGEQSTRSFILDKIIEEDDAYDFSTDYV
Chain of K373R-ABHD12 (Q8N2K0 whole entry K373R): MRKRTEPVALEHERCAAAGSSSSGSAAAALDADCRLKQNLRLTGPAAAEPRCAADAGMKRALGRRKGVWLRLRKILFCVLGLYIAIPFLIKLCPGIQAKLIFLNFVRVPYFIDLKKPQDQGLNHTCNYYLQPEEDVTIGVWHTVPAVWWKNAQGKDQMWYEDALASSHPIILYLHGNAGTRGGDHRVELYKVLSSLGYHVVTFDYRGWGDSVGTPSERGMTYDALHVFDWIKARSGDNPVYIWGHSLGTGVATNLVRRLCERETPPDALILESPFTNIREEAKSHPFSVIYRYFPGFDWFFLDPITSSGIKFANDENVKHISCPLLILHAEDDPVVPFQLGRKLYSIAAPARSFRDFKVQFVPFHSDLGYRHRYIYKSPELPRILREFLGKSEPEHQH

With `CC1(C)[C@@H]2C[C@H]3[C@H](c4ccccc4)c4c(O)c(C=O)c(O)c(C=O)c4O[C@@]3(C)[C@H]1C2` [(−)-guadial B], the “ligandability of K330 in KYAT3” value in [1] is 28%. The “ligandability of K20 in GNL3” value in assay [2] is 74%. The “ligandability of K373 in ABHD12” value in [3] is 66%. Further, in [4], the “ligandability of K677 in PFKL” value was 65%. Also, the “ligandability of K681 in PFKL” value in [4] is given as 60%. Further, the “ligandability of K688 in PFKP” value in assay [5] was 60%. Further, the IC50 in [6] was 18.1 µM; in [7], above 100 µM; in assay [9], 4.6 µM; in assay [10], 7 µM; in assay [11] it was 8.6 µM; in assay [12], 78.5 µM. Also, the IC50 in assay [13] was above 100 µM; in [14] (read-out: apparent IC50, blockade of P1 probe labeling, WT-PFKP), 13.8 µM; in assay [15], 3.8 µM; in assay [16], above 100 µM. For the same compound, the “levels of monoacylglycerophosphoserine LPS(18:0)” value in assay [8] is “significantly elevated levels”. The “levels of stearic acid FA(18:0)” value in [8] is on record as “concurrent reduction”. The “fold reduction in potency versus enantiomer (+)-guadial B” value in [14] (P1 probe labeling blockade) was around 10 fold.
